Measurements: ChEMBL document CHEMBL3297677, “A new 9-alkyladenine-cyclic methylglyoxal diadduct activates wt- and F508del-cystic fibrosis transmembrane conductance regulator (CFTR) in vitro and in vivo” (Eur J Med Chem, 2014)
One block for each molecule: values may come before it. Activity calls are given as the source filed them. The calls are words filed in the database; no cut-off is given here.

Legend:
[1] = target: T1, Cystic fibrosis transmembrane conductance regulator (Homo sapiens, UniProt P13569); test: Activation of wild-type CFTR (unknown origin) expressed in forskolin-stimulated CHO cells assessed as increase in iodide efflux at 100 uM by gamma counting; type: cell-based
Summary of the method: (§1)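 Iodide efflux with a robotic system. Cells were loaded at 37 °C for 30 min in Krebs' solution with 1 mM KI and Na¹²⁵I so the label reached equilibrium. The first three aliquots (t0–t2) in cold Krebs' buffer gave the baseline, and compound medium was used for t3–t8. Residual radioactivity was extracted with 0.1 M NaOH/0.1% SDS and gamma-counted. Relative rate = k_peak − k_basal (min⁻¹), expressed as % of maximal activation. EC50 came from nonlinear regression.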
Target sequence in this assay (P13569 whole entry, looked up): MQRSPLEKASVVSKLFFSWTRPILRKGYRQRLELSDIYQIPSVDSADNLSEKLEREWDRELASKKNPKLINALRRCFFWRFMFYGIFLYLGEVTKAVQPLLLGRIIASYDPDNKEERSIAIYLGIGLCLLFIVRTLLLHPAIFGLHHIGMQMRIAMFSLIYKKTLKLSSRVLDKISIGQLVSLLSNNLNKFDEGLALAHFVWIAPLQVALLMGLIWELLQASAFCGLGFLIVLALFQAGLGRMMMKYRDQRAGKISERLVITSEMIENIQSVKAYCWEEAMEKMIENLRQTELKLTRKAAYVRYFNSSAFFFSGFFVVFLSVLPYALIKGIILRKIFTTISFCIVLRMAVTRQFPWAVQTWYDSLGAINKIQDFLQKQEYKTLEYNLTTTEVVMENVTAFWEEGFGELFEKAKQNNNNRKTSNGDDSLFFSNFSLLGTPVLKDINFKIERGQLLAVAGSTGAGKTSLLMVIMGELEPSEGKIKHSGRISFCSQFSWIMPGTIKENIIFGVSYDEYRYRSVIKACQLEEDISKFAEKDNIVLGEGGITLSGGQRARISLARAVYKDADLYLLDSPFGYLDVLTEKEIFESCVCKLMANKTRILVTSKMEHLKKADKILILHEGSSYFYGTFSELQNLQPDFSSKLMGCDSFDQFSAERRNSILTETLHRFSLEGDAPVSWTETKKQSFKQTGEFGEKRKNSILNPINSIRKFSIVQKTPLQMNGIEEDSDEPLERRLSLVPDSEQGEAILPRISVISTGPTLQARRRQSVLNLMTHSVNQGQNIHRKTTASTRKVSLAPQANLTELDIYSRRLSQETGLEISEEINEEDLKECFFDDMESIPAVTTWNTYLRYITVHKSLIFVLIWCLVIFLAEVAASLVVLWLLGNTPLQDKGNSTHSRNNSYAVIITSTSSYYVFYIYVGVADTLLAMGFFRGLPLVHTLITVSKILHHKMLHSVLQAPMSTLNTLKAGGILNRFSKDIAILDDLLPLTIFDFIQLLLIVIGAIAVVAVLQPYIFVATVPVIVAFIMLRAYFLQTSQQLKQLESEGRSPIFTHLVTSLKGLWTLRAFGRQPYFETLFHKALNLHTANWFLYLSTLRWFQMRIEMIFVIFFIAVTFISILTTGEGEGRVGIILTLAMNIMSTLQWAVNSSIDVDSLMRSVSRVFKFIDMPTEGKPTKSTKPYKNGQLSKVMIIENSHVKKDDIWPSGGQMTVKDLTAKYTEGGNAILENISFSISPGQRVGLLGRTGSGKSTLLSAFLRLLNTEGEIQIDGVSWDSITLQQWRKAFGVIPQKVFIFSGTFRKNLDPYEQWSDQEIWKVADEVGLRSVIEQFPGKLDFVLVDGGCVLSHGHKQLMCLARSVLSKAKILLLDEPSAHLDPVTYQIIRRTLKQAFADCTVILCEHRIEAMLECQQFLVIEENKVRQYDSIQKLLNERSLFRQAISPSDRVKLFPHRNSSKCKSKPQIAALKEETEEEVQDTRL

[2] = target: T1, Cystic fibrosis transmembrane conductance regulator; test: Activation of wild-type CFTR (unknown origin) expressed in forskolin-stimulated CHO cells assessed as increase in iodide efflux by gamma counting; type: cell-based; summary of the method: as §1
Target sequence in this assay (P13569 whole entry): as the sequence (P13569 whole entry, looked up) above

[3] = target: T1, Cystic fibrosis transmembrane conductance regulator; test: Activation of CFTR in human MM39 cells by DiSBAC2(3) dye based fluorescence analysis in presence of 1 uM CFTRinh-172; type: cell-based
Summary of the method: (§2)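 Human tracheal gland MM39 cells were imaged cell by cell with the potential-sensitive oxonol probe DiSBAC2(3) (ex 535 nm, em 560 nm). Signal is Fx = (Ft − F0)/F0 × 100 relative to the time of stimulus addition. Histograms show the stable fluorescence variation, as mean ± SEM. The CFTR inhibitor CFTRinh-172 was used at 1 µM. Runs were done with or without forskolin.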
Target sequence in this assay (P13569 whole entry, looked up): as above

[4] = target: Cystic fibrosis transmembrane conductance regulator (Homo sapiens, UniProt P13569, F508DEL); test: (§3) Activation of CFTR F508 deletion mutant in forskolin-stimulated and miglustat-corrected human […] cells assessed as increase in iodide efflux by gamma counting; type: cell-based; summary of the method: as §1
Chain of Cystic fibrosis transmembrane conductance regulator (Homo sapiens, UniProt P13569, F508DEL) (P13569 as listed by the source): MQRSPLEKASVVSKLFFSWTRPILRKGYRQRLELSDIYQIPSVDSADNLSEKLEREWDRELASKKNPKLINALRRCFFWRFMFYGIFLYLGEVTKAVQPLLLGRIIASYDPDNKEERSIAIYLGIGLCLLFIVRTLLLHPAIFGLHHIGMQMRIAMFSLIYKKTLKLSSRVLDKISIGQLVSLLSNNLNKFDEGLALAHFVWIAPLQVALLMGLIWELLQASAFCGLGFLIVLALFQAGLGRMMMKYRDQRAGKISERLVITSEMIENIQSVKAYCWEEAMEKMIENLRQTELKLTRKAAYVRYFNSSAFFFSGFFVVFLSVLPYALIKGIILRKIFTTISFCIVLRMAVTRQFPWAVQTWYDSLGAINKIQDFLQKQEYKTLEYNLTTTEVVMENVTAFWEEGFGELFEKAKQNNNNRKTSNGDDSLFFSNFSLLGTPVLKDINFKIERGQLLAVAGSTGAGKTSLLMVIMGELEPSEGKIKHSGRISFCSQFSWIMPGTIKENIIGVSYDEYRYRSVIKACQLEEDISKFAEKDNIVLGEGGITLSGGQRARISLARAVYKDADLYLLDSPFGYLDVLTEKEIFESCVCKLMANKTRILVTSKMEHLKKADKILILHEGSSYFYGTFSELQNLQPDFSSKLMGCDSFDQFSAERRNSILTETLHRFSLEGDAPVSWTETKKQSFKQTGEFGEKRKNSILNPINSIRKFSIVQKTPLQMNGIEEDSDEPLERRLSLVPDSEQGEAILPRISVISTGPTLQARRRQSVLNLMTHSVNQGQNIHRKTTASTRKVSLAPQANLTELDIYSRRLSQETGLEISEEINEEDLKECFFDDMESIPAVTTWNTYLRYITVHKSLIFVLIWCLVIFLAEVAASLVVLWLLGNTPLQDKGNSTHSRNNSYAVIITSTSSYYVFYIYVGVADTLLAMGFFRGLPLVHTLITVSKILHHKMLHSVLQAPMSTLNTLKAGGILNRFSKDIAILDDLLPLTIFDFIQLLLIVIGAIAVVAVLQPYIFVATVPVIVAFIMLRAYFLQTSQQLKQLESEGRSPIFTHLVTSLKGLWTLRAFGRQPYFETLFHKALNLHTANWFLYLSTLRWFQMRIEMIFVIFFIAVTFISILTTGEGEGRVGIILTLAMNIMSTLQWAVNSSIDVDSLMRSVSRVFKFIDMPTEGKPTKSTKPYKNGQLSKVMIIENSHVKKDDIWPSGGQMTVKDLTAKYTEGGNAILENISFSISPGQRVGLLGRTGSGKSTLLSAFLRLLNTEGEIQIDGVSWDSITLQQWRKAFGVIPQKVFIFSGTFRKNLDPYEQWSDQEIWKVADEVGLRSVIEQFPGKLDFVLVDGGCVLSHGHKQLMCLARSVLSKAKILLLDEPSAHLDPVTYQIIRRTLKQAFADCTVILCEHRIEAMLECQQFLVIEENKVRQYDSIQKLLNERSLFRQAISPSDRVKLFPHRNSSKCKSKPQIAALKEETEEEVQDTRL

[5] = system: Cystic fibrosis transmembrane conductance regulator (Homo sapiens), P13569 [F508del]; test: as §3; type: cell-based; summary of the method: as §1
Chain of Cystic fibrosis transmembrane conductance regulator (Homo sapiens), P13569 [F508del] (P13569 as listed by the source): as above

CHO = test: Cytotoxicity against wild-type CFTR transfected CHO cells upto 300 uM after 24 hrs by MTT assay; type: cell-based, Cricetulus griseus; conditions: chinese hamster
Summary of the method: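 Wt-CFTR CHO cells were exposed for 24 h, and viability was read by MTT reduction to formazan. Controls were untreated cells and cells deprived of medium for 24 h.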

[6] = target: T1, Cystic fibrosis transmembrane conductance regulator; test: Activation of CFTR in human MM39 cells by DiSBAC2(3) dye based fluorescence analysis; type: cell-based; summary of the method: as §2
Target sequence in this assay (P13569 whole entry, looked up): as the sequence (P13569 whole entry, looked up) above

Rattus norvegicus [7] = test: Potentiation of isprenaline-induced salivary secretion in male Wistar rat assessed as net weight of saliva secreted at 30 uM, sc followed by treatment with 1 mM cholinergic inhibitor atropine; type: functional, organism-based
Summary of the method: (§4)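 Male Wistar rats (250–300 g) were held supine. Basal secretion was blocked with atropine (1 mM). Saline containing 1 mM atropine plus compound (30 µM), isoprenaline (10 µM) or both was then injected subcutaneously into the cheek. Saliva was collected on paper pieces changed every 4 min and weighed. Secretion rate = saliva weight / collection time (min) / body weight (g).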

Rattus norvegicus [8] = test: Effect on salivary secretion in male Wistar rat assessed as net weight of saliva secreted at 30 uM, sc followed by treatment with 1 mM cholinergic inhibitor atropine; type: functional, organism-based; summary of the method: as §4
[9] = target: T1, Cystic fibrosis transmembrane conductance regulator; test: Activation of CFTR in forskolin-stimulated human MM39 cells by DiSBAC2(3) dye based fluorescence analysis; type: cell-based; summary of the method: as §2
Target sequence in this assay (P13569 whole entry, looked up): as above

[10] = target: T1, Cystic fibrosis transmembrane conductance regulator; test: Activation of CFTR in forskolin-stimulated human MM39 cells by DiSBAC2(3) dye based fluorescence analysis in presence of 1 uM CFTRinh-172; type: cell-based; summary of the method: as §2
Target sequence in this assay (P13569 whole entry, looked up): as above

- Activity [1]: inactive
Compound: CCCCn1cnc2c1N=CN1C2=N[C@](C)(C(=O)O)[C@@H](O)[C@@]1(C)O

- Activity [1]: inactive
Compound: C[C@]1(C(=O)O)N=C2c3ncn(CCCO)c3N=CN2[C@](C)(O)[C@@H]1O

- Activity [1]: inactive
Compound: Cn1cnc2c1N=CN1C2=N[C@](C)(C(=O)O)[C@@H](O)[C@@]1(C)O

- Activity [1]: inactive
Compound: C[C@]1(C(=O)O)N=C2c3ncn(Cc4ccccc4)c3N=CN2[C@](C)(O)[C@@H]1O

- Activity [1]: inactive
Compound: C#CCn1cnc2c1N=CN1C2=N[C@](C)(C(=O)O)[C@@H](O)[C@@]1(C)O

- EC50 [2]: 2.1 µM
Compound: C=CCn1cnc2c1N=CN1C2=N[C@](C)(C(=O)O)[C@H](O)[C@]1(C)O

- Activity [1]: inactive
Compound: CC(C)n1cnc2c1N=CN1C2=N[C@](C)(C(=O)O)[C@@H](O)[C@@]1(C)O

- Activity [3]: inactive
- EC50 [4]: 104 µM
- Activity [5]: Dose-dependent effect
- EC50 [2]: 7.5 µM
- Activity [6]: Active
- Activity [1]: Active
- Activity [9]: Active
- Activity [10]: inactive
Compound: C=CCn1cnc2c1N=CN1C2=N[C@](C)(C(=O)O)[C@@H](O)[C@@]1(C)O
- Activity (CHO): Non-toxic
- Activity (Rattus norvegicus [7]): Active
- Activity (Rattus norvegicus [8]): inactive

- Activity [1]: inactive
Compound: CCn1cnc2c1N=CN1C2=N[C@](C)(C(=O)O)[C@@H](O)[C@@]1(C)O

- Activity [1]: inactive
Compound: C[C@]1(C(=O)O)N=C2c3ncn(CCCc4ccccc4)c3N=CN2[C@](C)(O)[C@@H]1O
